Experimental data as given in ChEMBL document CHEMBL3390837, “Bridged tetrahydroisoquinolines as selective NADPH oxidase 2 (Nox2) inhibitors” (Medchemcomm, 2013).

Key:
NADPH oxidase 4 = molecular target: T1, NADPH oxidase 4 (Homo sapiens, UniProt Q9NPH5); experiment: Inhibition of full length human NOX4 transfected in COS 22 cells assessed as inhibition of ROS generation by measuring H2O2 production by fluorescence assay
T1 sequence (Q9NPH5 whole entry): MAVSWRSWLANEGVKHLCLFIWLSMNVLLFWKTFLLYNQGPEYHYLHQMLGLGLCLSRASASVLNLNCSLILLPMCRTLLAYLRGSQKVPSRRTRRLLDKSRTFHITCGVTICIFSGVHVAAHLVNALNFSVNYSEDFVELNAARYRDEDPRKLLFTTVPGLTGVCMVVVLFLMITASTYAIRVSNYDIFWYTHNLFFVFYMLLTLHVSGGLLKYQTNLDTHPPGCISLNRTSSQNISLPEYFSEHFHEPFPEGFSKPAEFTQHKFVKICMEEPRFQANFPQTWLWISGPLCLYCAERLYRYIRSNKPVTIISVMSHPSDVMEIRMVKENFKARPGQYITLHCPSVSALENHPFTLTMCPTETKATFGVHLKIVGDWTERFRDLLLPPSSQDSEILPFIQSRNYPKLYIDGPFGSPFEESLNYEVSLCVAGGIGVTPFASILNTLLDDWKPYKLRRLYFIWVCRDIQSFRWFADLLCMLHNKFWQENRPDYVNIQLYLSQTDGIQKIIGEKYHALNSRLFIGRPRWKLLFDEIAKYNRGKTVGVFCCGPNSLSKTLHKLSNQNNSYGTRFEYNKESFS

NADPH oxidase 5 = molecular target: T2, NADPH oxidase 5 (Homo sapiens, UniProt Q96PH1); experiment: Inhibition of full length human NOX5 transfected in HEK cells assessed as inhibition of ionomycin-stimulated ROS generation by chemiluminescence assay; type: cell-based, HEK293
T2 sequence (Q96PH1 whole entry): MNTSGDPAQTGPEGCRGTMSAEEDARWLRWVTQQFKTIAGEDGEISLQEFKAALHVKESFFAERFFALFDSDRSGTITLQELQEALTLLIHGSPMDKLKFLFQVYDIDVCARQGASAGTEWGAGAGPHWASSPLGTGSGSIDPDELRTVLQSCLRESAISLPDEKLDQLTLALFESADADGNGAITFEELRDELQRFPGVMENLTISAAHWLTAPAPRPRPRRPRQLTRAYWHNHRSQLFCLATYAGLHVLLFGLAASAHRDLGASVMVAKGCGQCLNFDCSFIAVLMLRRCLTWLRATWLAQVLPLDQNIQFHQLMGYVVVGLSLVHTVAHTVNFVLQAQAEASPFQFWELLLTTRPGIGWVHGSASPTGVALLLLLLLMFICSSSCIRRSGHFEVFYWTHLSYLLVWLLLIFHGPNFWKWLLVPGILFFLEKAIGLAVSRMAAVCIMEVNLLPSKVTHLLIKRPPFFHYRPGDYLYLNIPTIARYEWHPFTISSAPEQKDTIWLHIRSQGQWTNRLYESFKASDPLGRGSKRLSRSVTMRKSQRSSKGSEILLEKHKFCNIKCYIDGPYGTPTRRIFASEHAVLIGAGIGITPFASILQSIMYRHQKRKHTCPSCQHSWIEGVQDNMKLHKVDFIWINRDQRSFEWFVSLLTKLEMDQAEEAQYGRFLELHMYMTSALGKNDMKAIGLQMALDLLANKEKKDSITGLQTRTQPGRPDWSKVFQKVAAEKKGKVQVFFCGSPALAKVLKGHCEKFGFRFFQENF
Procedure, shortened: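 HEK-Nox5 cells at 5 × 10⁴ cells/well in OPTIMEM, 10 min at 37 °C in PBS with L-012, then stimulated with 1 µM PMA/0.1 µM ionomycin; luminescence over time; SOD 150 U/mL used to confirm superoxide specificity. IC50 by three-parameter fit, Hill slope 1, top/bottom fixed 100/0.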

NADPH oxidase 1 = molecular target: T3, NADPH oxidase 1 (Homo sapiens, UniProt Q9Y5S8); experiment: Inhibition of full length human NOX1 transfected in COS 22 cells assessed as inhibition of constitutive ROS generation by chemiluminescence assay
T3 sequence (Q9Y5S8 whole entry): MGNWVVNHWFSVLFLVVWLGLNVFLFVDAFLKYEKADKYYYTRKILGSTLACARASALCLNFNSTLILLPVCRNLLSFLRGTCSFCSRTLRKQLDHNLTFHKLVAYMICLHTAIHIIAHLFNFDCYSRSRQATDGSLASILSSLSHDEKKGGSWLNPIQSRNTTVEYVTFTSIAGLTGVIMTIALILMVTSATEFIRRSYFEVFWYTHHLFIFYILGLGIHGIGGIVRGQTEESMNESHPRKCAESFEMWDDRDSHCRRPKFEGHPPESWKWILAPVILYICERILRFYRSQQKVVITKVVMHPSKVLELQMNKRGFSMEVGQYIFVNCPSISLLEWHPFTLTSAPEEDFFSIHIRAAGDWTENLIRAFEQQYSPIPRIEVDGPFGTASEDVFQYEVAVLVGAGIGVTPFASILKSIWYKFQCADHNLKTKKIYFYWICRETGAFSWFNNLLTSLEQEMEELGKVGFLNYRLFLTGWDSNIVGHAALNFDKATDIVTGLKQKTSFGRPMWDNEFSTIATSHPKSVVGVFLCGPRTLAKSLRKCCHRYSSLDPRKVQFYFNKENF

[1] = molecular target: Xanthine dehydrogenase/oxidase (Bos taurus, UniProt P80457); experiment: Inhibition of bovine milk xanthine oxidase assessed as hypoxanthine-stimulated ROS generation by measuring H2O2 production at 25 to 50 uM by fluorescence assay; conditions: cattle
Chain of Xanthine dehydrogenase/oxidase (P80457 whole entry): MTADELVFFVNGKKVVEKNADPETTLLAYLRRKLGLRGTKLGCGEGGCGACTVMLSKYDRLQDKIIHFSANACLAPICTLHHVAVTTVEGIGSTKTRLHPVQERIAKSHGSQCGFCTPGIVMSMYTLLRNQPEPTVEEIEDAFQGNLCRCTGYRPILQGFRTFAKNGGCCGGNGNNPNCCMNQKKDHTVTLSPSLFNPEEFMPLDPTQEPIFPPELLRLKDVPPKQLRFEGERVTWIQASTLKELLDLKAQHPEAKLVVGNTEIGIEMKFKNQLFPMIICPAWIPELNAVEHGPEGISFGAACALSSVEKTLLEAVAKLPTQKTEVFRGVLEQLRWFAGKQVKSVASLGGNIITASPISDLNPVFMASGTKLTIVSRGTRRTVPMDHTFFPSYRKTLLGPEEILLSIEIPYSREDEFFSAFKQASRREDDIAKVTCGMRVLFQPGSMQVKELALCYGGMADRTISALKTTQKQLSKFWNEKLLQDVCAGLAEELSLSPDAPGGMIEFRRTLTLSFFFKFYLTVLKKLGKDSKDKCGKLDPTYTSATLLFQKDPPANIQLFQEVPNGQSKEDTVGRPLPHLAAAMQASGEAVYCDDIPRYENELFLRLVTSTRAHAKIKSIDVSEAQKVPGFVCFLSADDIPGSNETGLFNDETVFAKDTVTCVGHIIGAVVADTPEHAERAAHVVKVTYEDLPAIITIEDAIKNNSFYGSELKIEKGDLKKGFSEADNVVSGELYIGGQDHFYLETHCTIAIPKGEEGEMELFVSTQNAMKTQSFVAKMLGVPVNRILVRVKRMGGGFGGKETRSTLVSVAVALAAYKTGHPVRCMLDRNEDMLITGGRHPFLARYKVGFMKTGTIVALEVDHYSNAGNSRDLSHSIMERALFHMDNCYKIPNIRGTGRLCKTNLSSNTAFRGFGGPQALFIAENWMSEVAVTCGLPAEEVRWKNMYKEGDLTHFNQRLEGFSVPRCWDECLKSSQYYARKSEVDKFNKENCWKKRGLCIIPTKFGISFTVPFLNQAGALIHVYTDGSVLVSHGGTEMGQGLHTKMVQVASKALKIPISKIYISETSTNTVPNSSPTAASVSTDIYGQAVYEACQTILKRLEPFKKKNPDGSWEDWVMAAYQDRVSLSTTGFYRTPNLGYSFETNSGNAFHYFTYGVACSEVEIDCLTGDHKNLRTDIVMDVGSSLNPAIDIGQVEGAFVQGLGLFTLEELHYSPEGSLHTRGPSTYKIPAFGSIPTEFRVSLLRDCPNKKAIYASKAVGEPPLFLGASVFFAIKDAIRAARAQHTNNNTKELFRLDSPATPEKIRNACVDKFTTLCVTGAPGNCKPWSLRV

NADPH oxidase 2 [2] = molecular target: T4, NADPH oxidase 2 (Homo sapiens, UniProt P04839); experiment: Inhibition of full length human NOX2 transfected in COS 22 cells assessed as inhibition of Phorbol 12-myristate 13-acetate-stimulated ROS generation by measuring H2O2 production by fluorescence assay in presence of superoxide dismutase; type: cell-based
T4 sequence (P04839 whole entry): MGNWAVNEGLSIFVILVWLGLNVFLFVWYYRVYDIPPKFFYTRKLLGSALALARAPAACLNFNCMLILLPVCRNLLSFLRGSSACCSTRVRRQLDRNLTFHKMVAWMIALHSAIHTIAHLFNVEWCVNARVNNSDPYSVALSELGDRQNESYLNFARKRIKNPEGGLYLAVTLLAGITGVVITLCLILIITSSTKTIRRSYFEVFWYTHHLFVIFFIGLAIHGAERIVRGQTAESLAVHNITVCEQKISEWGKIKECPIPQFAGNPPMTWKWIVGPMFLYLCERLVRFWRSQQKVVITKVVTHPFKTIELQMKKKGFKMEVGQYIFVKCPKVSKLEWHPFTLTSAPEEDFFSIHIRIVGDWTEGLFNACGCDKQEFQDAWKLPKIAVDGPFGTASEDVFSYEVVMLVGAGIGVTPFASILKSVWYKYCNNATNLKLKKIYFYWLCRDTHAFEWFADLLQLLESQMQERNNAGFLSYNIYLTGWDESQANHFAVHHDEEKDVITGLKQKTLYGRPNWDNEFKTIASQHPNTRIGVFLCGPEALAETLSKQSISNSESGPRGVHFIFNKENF
Procedure, shortened: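 Intact COS-Nox2 cells in Hepes pH 7.4 buffer with 0.1 mM Amplex Red, 0.32 U/ml HRP and 150 U/mL SOD, drug 15 min at 37 °C; started with 5 µM PMA; fluorescence monitored 1 h at 37 °C; rate as RFU/min minus unstimulated cells; % of vehicle control.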

NADPH oxidase 2 [3] = molecular target: T4, NADPH oxidase 2; experiment: Inhibition of full length human NOX2 transfected in COS 22 cells assessed as inhibition of Phorbol 12-myristate 13-acetate-stimulated ROS generation by chemiluminescence assay; type: cell-based
Procedure, shortened: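 COS-Nox2 (COS-7 stably expressing human p22phox, Nox2, p47phox, p67phox) plated in OPTIMEM at 2.5 x 10³ cells/well; 10 min at 37 °C in PBS with L-012, then stimulated with 5 µM PMA; luminescence followed over time; superoxide specificity checked with SOD 150 U/mL. IC50 by three-parameter non-linear fit, Hill slope 1, top/bottom fixed 100/0.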

[4] = Cytotoxicity against african green monkey COS7 cells expressing human p22phox assessed as cell viability at 25 to 50 uM after 15 mins by luminogenic assay; type: cell-based; conditions: chlorocebus aethiops, cos-7, 0.25 h
Procedure, shortened: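 COS-22 cells plated at 2.5 x 10³ cells/well in OPTIMEM, exposed 15 min to compounds at various concentrations; dead-cell protease release read with luminogenic AAF peptide substrate, signal before and after digitonin used to derive % dead; reported as % live cells (100 − % dead) per well.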

IC50 (NADPH oxidase 4; read-out: IC50) [µM] | IC50 (NADPH oxidase 5) [µM] | IC50 (NADPH oxidase 1; read-out: IC50) [µM] | inhibition (INH) [1] | IC50 (NADPH oxidase 2 [2]; read-out: IC50) [µM] | IC50 (NADPH oxidase 2 [3]; read-out: IC50) [µM] | IC50 (NADPH oxidase 4; cos 22) | IC50 (NADPH oxidase 1; cos 22) | SMILES | IC50 (NADPH oxidase 2 [2]; cos 22) | IC50 (NADPH oxidase 2 [3]; cos 22) | Activity [4]
> 100 | > 100 | > 100 | Not Active | 20 | 20 | – | – | C=C(C)C[C@H]1[C@H]2c3c(Br)cccc3[C@H](CC2(C)C)N1CCCCC (racemic) | – | – | –
> 100 | > 100 | > 100 | Not Active | 40 | 88 | – | – | C=C(C)C[C@H]1[C@H]2c3c(Br)cccc3[C@H](CC2(C)C)N1Cc1ccc2c(c1)OCO2 (racemic) | – | – | –
> 100 | > 100 | > 100 | Not Active | 79 | > 100 | – | – | C=C(C)C[C@H]1[C@H]2c3c(-c4ccc(Cl)c(Cl)c4)cccc3[C@H](CC2(C)C)N1CCCCC (racemic) | – | – | –
– | > 100 | > 100 | Not Active | > 100 | > 100 | Not Active | – | C=C(C)C[C@H]1[C@H]2c3c(Br)cccc3[C@H](CC2(C)C)N1Cc1ccnc2ccccc12 (racemic) | – | – | –
– | > 100 | > 100 | Not Active | > 100 | > 100 | Not Active | – | C=C(C)C[C@H]1[C@H]2c3c(-c4ccc(Cl)c(Cl)c4)cccc3[C@H](CC2(C)C)N1Cc1ccc2c(c1)OCO2 (racemic) | – | – | –
> 100 | 31 | > 100 | Not Active | 12 | 48 | – | – | C=C(C)C[C@H]1[C@H]2c3c(Br)cccc3[C@H](CC2(C)C)N1Cc1cc(C)on1 (racemic) | – | – | –
– | > 100 | > 100 | Not Active | 32 | 38 | Not Active | – | C=C(C)C[C@H]1[C@H]2c3c(Br)cccc3[C@H](CC2(C)C)N1Cc1cccs1 (racemic) | – | – | –
> 100 | 14 | > 100 | Not Active | 64 | 9 | – | – | C=C(C)C[C@@H]1N[C@H]2CC(C)(C)[C@@H]1c1c(-c3ccc(Cl)c(Cl)c3)cccc12 (racemic) | – | – | –
> 100 | 79 | > 100 | Not Active | 51 | 68 | – | – | C=C(C)C[C@H]1[C@H]2c3c(Br)cccc3[C@H](CC2(C)C)N1Cc1cccc(F)c1 (racemic) | – | – | –

Further lines, the molecule ahead of its results:

SMILES | IC50 (NADPH oxidase 4; read-out: IC50) [µM] | IC50 (NADPH oxidase 5) [µM] | IC50 (NADPH oxidase 1; read-out: IC50) [µM] | inhibition (INH) [1] | IC50 (NADPH oxidase 2 [2]; read-out: IC50) [µM] | IC50 (NADPH oxidase 2 [3]; read-out: IC50) [µM] | IC50 (NADPH oxidase 4; cos 22) | IC50 (NADPH oxidase 1; cos 22) | IC50 (NADPH oxidase 2 [2]; cos 22) | IC50 (NADPH oxidase 2 [3]; cos 22) | Activity [4]
C=C(C)C[C@@H]1N[C@H]2CC(C)(C)[C@@H]1c1ccccc12 (racemic) | – | > 100 | > 100 | Not Active | > 100 | > 100 | Not Active | – | – | – | –
C=C(C)C[C@@H]1N[C@H]2CC(C)(C)[C@@H]1c1c(-c3cccnc3)cccc12 (racemic) | – | – | – | Not Active | – | – | – | – | Not Active | Not Active | –
[Cl-].c1ccc2c(c1)[I+]c1ccccc1-2 [DIPHENYLENEIODONIUM CHLORIDE] | – | – | – | Not Active | – | – | – | – | – | – | –
C=C(C)C[C@H]1[C@H]2c3c(Br)cccc3[C@H](CC2(C)C)N1S(=O)(=O)c1ccc(F)cc1 (racemic) | – | > 100 | > 100 | Not Active | > 100 | > 100 | Not Active | – | – | – | –
CC(C)C[C@@H]1N[C@H]2CC(C)(C)[C@@H]1c1c(Br)cccc12 (racemic) | > 100 | 18 | 32 | Not Active | 78 | 31 | – | – | – | – | Non-toxic
C=C(C)C[C@H]1[C@H]2c3c(Br)cccc3[C@H](CC2(C)C)N1Cc1c[nH]c2ccccc12 (racemic) | – | > 100 | > 100 | Not Active | > 100 | > 100 | Not Active | – | – | – | –
C=C(C)C[C@H]1[C@H]2c3ccccc3[C@H](CC2(C)C)N1Cc1cccc(F)c1 (racemic) | > 100 | 50 | > 100 | Not Active | 30 | 68 | – | – | – | – | –
C=C(C)C[C@H]1[C@H]2c3c(Br)cccc3[C@H](CC2(C)C)N1S(C)(=O)=O (racemic) | > 100 | > 100 | – | Not Active | 27 | > 100 | – | Not Active | – | – | –
